{"data": "Measured values pooled from the literature", "note": "Lines come from different studies, so protocols differ."}
{"SMILES": "CN1CCN(c2cccc(-c3ccc4ncnc(Nc5ccc(Cl)c(C(F)(F)F)c5)c4c3)c2)CC1", "medium": "aqueous buffer", "pH": "pH 7.4", "temperature": "25 °C", "measurement": "thermodynamic solubility", "result": "< 1.4 µM"}
{"SMILES": "N#Cc1ccc(C[C@H](Nc2nnc(-c3ccc(F)cc3)s2)C(=O)N2CCc3ccccc32)cc1", "medium": "aqueous buffer", "time": "2 h", "pH": "pH 7.4", "temperature": "37 °C", "measurement": "kinetic solubility", "result": "4.5 µM"}
{"SMILES": "CCCCCCCCCCCCCCCC(=O)NCCOC(=O)C[C@@H](CN)CC(C)C", "medium": "aqueous buffer", "time": "12 h", "pH": "pH 6.8", "temperature": "37 °C", "measurement": "thermodynamic solubility", "result": "3.78 mg/mL"}
{"SMILES": "FC(F)(F)c1cc(Nc2ncnc3ccc(-c4cccc(N5CCOCC5)c4)cc23)ccc1Cl", "medium": "aqueous buffer", "pH": "pH 7.4", "temperature": "25 °C", "measurement": "thermodynamic solubility", "result": "< 0.7 µM"}
{"SMILES": "CCCCCCCCCCCCCCCC(=O)NCCO", "medium": "aqueous buffer", "time": "12 h", "pH": "pH 6.8", "temperature": "37 °C", "measurement": "thermodynamic solubility", "result": "< 0.016 mg/mL"}
{"SMILES": "CCN(CC)CCNC(=O)c1cc(S(C)(=O)=O)ccc1OC", "medium": "PBS", "time": "2 h", "pH": "pH 7.4", "temperature": "25 °C", "measurement": "kinetic solubility", "result": "394 µM"}
{"SMILES": "Fc1ccccc1Nc1nc(-c2ccncc2)nc2c1CNCC2", "medium": "PBS", "time": "24 h", "pH": "pH 7.4", "measurement": "kinetic solubility", "result": "> 250 µM"}
{"SMILES": "Cc1ccc(-c2nnc(N[C@@H](Cc3ccc(C#N)cc3)C(=O)N3CCc4ccccc43)o2)cc1", "medium": "aqueous buffer", "time": "2 h", "pH": "pH 7.4", "temperature": "37 °C", "measurement": "kinetic solubility", "result": "5.4 µM"}
{"SMILES": "Cc1ccccc1CN1C(=O)C2=C(CCN(Cc3ccccc3)C2)N2CCN=C12", "method": "shake flask", "medium": "aqueous buffer", "pH": "pH 4.5", "measurement": "solubility", "result": "98.6 mg/mL"}
{"SMILES": "N#Cc1ccc(C[C@H](NC(=O)Nc2ccc(F)cc2)C(=O)N2CCc3ccccc32)cc1", "medium": "aqueous buffer", "time": "2 h", "pH": "pH 7.4", "temperature": "37 °C", "measurement": "kinetic solubility", "result": "10.5 µM"}
{"SMILES": "CNS(=O)(=O)c1ccc(Nc2ncc(C(F)(F)F)c([C@H]3CC[C@@](C)(O)CC3)n2)c(C)c1", "medium": "FaSSIF", "time": "2 h", "measurement": "solubility", "result": "128 µM"}
{"SMILES": "N#Cc1ccc(C[C@@H](Nc2c(Nc3ccc(F)cc3)c(=O)c2=O)C(=O)N2CCc3ccccc32)cc1", "medium": "aqueous buffer", "time": "2 h", "pH": "pH 7.4", "temperature": "37 °C", "measurement": "kinetic solubility", "result": "11.8 µM"}
{"SMILES": "O=C(N1CCCCC1)C12CC(c3ccccc3)(C1)C2", "medium": "PBS", "time": "2 h", "pH": "pH 7.4", "temperature": "25 °C", "measurement": "kinetic solubility", "result": "266 µM"}
{"SMILES": "N#Cc1ccc(C[C@H](NC(=O)c2cc3cc(F)ccc3[nH]2)C(=O)N2CCc3ccccc32)cc1", "medium": "aqueous buffer", "time": "2 h", "pH": "pH 7.4", "temperature": "37 °C", "measurement": "kinetic solubility", "result": "1 µM"}
{"SMILES": "CN1CCN(c2cccc(-c3ccc4ncnc(Nc5ccc(Cl)c(Cl)c5)c4c3)c2)CC1", "medium": "aqueous buffer", "pH": "pH 7.4", "temperature": "25 °C", "measurement": "thermodynamic solubility", "result": "< 1.7 µM"}
